Compound activity deposited in PubChem by SRMLSC.
Many of the other results were omitted from the sample, so hits are more common in it than they were.
PTEN del growth = growth suppression of PTEN-null HCT116, primary screen, cell-based, CellTiter-Glo | hit rate 1.2% among 140,000 | viability, % at 10 µM | HCT116 PTEN-null viability, 60 h; active compounds read low | AID 827, 2007;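 active = viability at or below a set limit, 4 SD under the median of all tested compounds, cut at about 3.7% in these data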;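 note: PTEN knockout HCT116 line with beta catenin targeted HCT116 as companion control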
Lung fibro prol = antiproliferative effect on LL 47 fibroblasts – human, LL 47 cells, CellTiter-Glo luminescence, primary screen; AID 719, 2007; LL 47 human lung fibroblast viability, ATP luminescence; active compounds read low; hit rate 1.1% among 85,000; viability, % at 10 µM;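 active = viability at or below 50% in the single dose screen; inactive = viability above 50%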;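 note: compound exposure lasted 72 h before the ATP readout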
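Material: human lung fibroblast line LL 47, low passage; Evaluation: viability percentage against median untreated-cell control; Buffer or medium: 15% FBS in IMEM; Incubation: 72 h compound exposure at 37 °C after overnight plating; Dosing: 0.1% DMSO in all compound wells; Measured by: CellTiter-Glo luminescence.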
HUVEC inhibit = inhibitors of HUVEC proliferation, primary screen, cell-based, 384-well. CellTiter-Glo luminescence, 72 h; active compounds read low. viability, % at 10 µM (by protocol). hit rate 1.1% among 86,000. AID 648, 2007;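 active = viability at or below 30%; inactive = viability above 30%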
HCT116 bCat-KO = primary screen for growth suppressors in beta-catenin knockout HCT116 cells (colon tumor, human) | HCT116 beta-catenin knockout viability, CellTiter-Glo, 60 h; active compounds read low | viability, % at 10 µM | hit rate 1.5% among 140,000 | AID 818, 2007;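 active = viability at or under a set limit, the compound median less 4 SD, cut at about 6% in these data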
H69AR inhibit = proliferation blockers of H69AR lung cancer cells, primary screen, cell-based, human, 86K library. H69AR lung tumor viability, ATP luminescence, 72 h; active compounds read low. viability, % at 10 µM. hit rate 6% among 85,000;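 active = viability at or below 40%; inactive = viability above 40%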;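 note: multidrug resistant small cell line overexpressing MRP-1 efflux transporter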
Numbers stand for hits; - = inactive; . = no result shown.

SMILES | PTEN del growth | Lung fibro prol | HUVEC inhibit | HCT116 bCat-KO | H69AR inhibit
O=C(NCc1ccco1)Nc1ccc2nsnc2c1 | - | - | - | - | 31
N#CC1=C(SCC(=O)c2ccccc2)NC2=C(C(=O)CCC2)C1c1ccco1 (stereo not given) | - | - | - | - | 16.4
CCCCSc1nc2c(cnn2-c2ccc(Cl)cc2)c(=O)[nH]1 | - | - | - | - | -
O=C(N1CCOCC1)C(F)(F)C(=O)N1CCOCC1 | - | - | - | - | -
CCn1c2ccccc2c2cc(/C=N/n3cnnc3)ccc21 | - | - | - | - | -
COc1ccc2c(c1)c(=O)oc1cc(OCC(=O)NC3CCCCC3)ccc12 | - | - | - | - | 19.1
COc1cccc(-c2cc(C(=O)Nc3cc(OC)c(OC)c(OC)c3)no2)c1 | - | - | - | - | 16.9
Cc1ccc(NC(=O)COC(=O)c2ccc3c(c2)NC(=O)C2CCCN32)cc1C (stereo not given) | - | - | - | - | -
CCCCCCCCCCCCCCCC[n+]1ccc(/C=N/O)cc1 | 1.0 | . | . | 0.9 | .
Cc1c(C(=O)Oc2cccc3ccccc23)cnn1-c1ccccc1 | - | . | . | - | .
Cc1nc(N2CCN(c3ccccc3)CC2)[nH]c(=O)c1Cc1cccc2ccccc12 | - | - | - | - | 22
Cc1cc2c3c(c1)C(C)(c1ccccc1)CC(C)(C)N3C(=O)C21C(C#N)=C(N)OC2=C1C(=O)CC(C)(C)C2 (stereo not given) | - | - | - | - | 18.8
CCn1cc(C(=O)NCc2ccco2)c(=O)c2cc(S(=O)(=O)N3CCC(C)CC3)ccc21 | - | - | - | - | -
CC(C)c1ccc(N2C(=O)CC(Sc3ncn[nH]3)C2=O)cc1 (stereo not given) | - | - | - | - | -
CC(C)N(C(=O)CSc1nn2c(=O)c(C(C)(C)C)nnc2s1)c1ccccc1 | - | . | - | - | 14.3
COc1ccc(-n2nc3c(c2NC(=O)c2c(F)cccc2Cl)CS(=O)C3)cc1 (stereo not given) | - | - | - | - | -
Cc1nnc2sc(-c3ccc(NC(=O)CSc4ccc(Cl)cc4)cc3)nn12 | - | - | - | - | -
CCOc1ccc2nc(SCC(=O)Nc3ccc4c(c3)OCCO4)[nH]c2c1 | - | - | - | - | -
CN(C)S(=O)(=O)c1ccc(S(=O)(=O)N(Cc2ccco2)Cc2ccccc2Cl)cc1 | - | - | - | - | 40.0
O=S(=O)(Nc1cc(Sc2cccc3cccnc23)c(O)c2ccccc12)c1ccc(F)cc1 | 1.4 | . | . | 1.3 | .
CCOC(=O)c1c(NC(=O)C2COc3ccccc3O2)sc(C(C)=O)c1C (stereo not given) | - | - | 22.8 | - | 21.0
Cc1cc(C)c2c(=O)n(CC(=O)N3CCC(N4CCCCC4)CC3)sc2n1 | 1.9 | - | - | 1.8 | -
CC(C)Nc1nc(NC(C)C)nc(N(C#N)CCOc2ccc(Cl)cc2Cl)n1 | - | - | - | - | 28
CC1=CC(C)(C)N2C(=O)C3(C(C#N)=C(N)Oc4cc(O)ccc43)c3c(C)c(C)cc1c32 (stereo not given) | - | - | 4.8 | - | 4.4
CC(NC(=O)CN(c1cccc(C(F)(F)F)c1)S(=O)(=O)c1ccc(Cl)c([N+](=O)[O-])c1)c1ccccc1 (stereo not given) | - | . | . | 5.8 | .
SMILES | PTEN del growth | Lung fibro prol | HUVEC inhibit | HCT116 bCat-KO | H69AR inhibit
CCOC(=O)N1CCN(C(=O)c2cn(C)c(=O)c3c2c2ccccc2n3C)CC1 | - | - | - | - | 40
Cn1cc([N+](=O)[O-])c(C(=O)Nc2ccn(Cc3c(F)c(F)cc(F)c3F)n2)n1 | 3.1 | . | . | 3.0 | .
O=C(NCC1CCCO1)c1ccc(S(=O)(=O)N2CCC(c3nc4ccc(Cl)cc4[nH]3)CC2)cc1 (stereo not given) | - | - | - | - | 36
Cc1ccc(-c2csc(=S)n2CC(=O)OCC(=O)NCc2ccc(F)cc2)cc1 | - | . | . | - | .
C=CCn1c(SCc2nc3ccccc3c(=O)[nH]2)nnc1-c1cc2cc(Cl)ccc2o1 | - | - | - | - | 17.0
O=C(Nc1cccc(C(F)(F)F)c1)c1ccc2nc(-c3ccco3)c(-c3ccco3)nc2c1 | - | - | - | - | 32
CCc1nnc(N2C(=O)c3ccc(Oc4ccc([N+](=O)[O-])cc4)cc3C2=O)s1 | - | . | . | - | .
Cc1cc(C(=O)NCC2CCCO2)n(-c2ccccc2)n1 (stereo not given) | - | - | - | - | -
Cc1ccc2nc(C3CCN(S(=O)(=O)c4ccc5ccccc5c4)CC3)[nH]c2c1 | - | - | - | - | 8.0
COc1ccc(Nc2nc(-c3sc(NC(C)=O)nc3C)cs2)cc1 | - | - | - | - | 13.4
CCc1ccc(CCC(=O)Nc2ncc(Cc3ccccc3Cl)s2)o1 | - | . | . | - | .
C=CCOc1ccc2c(c1)C(=NO)c1cc(OCC=C)ccc1-2 | - | - | - | - | 34
COc1ccc(-c2ccc(-c3nnn(CC(=O)N4CCOCC4)n3)cc2)cc1 | - | 37.8 | - | - | 24.1
CC(NC(=O)N(Cc1ccccc1)Cc1ccc2c(c1)OCO2)(C(F)(F)F)C(F)(F)F | - | - | - | - | -
Cc1cccc(NC(=O)/C=C/c2ccc([N+](=O)[O-])s2)c1 | 1.1 | . | . | 2.8 | .
O=C(Nc1ccccc1NC(=O)NC1CCCCC1)NC1CCCCC1 | - | - | 3.6 | - | 0.6
Cc1cccc(NCc2ccccc2O)n1 | - | - | - | - | -
CCOc1ccc2[nH]c(=O)c(CN(Cc3cccs3)Cc3nnnn3C(C)(C)C)cc2c1 | - | - | - | - | 7.3
CCOC(=O)c1c(NC(C)=O)sc2c(OC)cccc12 | - | - | - | - | -
Cn1c(C(=O)OCC(=O)NCCc2ccccc2)cc2sccc21 | - | - | - | - | -
Cc1sc2c(=O)n3c(nc2c1C(=O)NC1CCCCC1)CCCCC3 | - | - | - | - | 38.7
Brc1ccc2ncnc(NCc3ccco3)c2c1 | - | - | - | - | -
CCC(C)n1c(=O)c(C(=O)Nc2ccccc2S(N)(=O)=O)c(O)c2ccccc21 (stereo not given) | - | - | - | - | 27
O=C(CNC(=O)c1ccccc1)N/N=C/c1ccc([N+](=O)[O-])o1 | - | . | . | - | .
O=C1O/C(=C\c2ccccc2)c2ccccc21 | - | . | . | - | .
SMILES | PTEN del growth | Lung fibro prol | HUVEC inhibit | HCT116 bCat-KO | H69AR inhibit
CCOc1ccc2nc(SC(C)C(N)=O)[nH]c2c1 (stereo not given) | - | - | - | - | -
O=C1N=C(N2CCOCC2)S/C1=C1\C(=O)N(Cc2ccccc2)c2ccccc21 | - | - | - | - | 29
CCN(C1CCCCC1)S(=O)(=O)c1ccc(S(=O)(=O)N(CC(=O)Nc2ccccc2)C2CC2)cc1 | - | - | - | - | -
COc1ccc(-c2c[n+]3c(n2-c2ccccc2)CCCCC3)cc1 | - | . | . | - | .
Cc1ccc2sc(NC(=O)CN3C(=O)CCC3=O)nc2c1C | - | - | - | - | -
O=C(NNC(=O)c1cccnc1)Nc1cccc(Cl)c1Cl | - | . | . | - | .
Cc1ccc(NC(=O)CSc2nnc(-c3cccnc3)n2-c2ccc(C)cc2)cc1 | - | - | - | - | 27
CCOC(=O)c1ccccc1NC(=O)Cn1c(-c2nonc2N)nc2ccccc21 | - | 46.7 | - | - | 27.0
CC(=O)c1cc2c(cc1NC(=O)CN1CCCCCCC1)OCO2 | - | - | - | - | -
